Laboratory results published in ChEMBL document CHEMBL1275541, “A plasmid-borne blaOXA-58 gene confers imipenem resistance to Acinetobacter baumannii isolates from a Lebanese hospital” (2008).
≈ marks a conversion by molar mass, not a printed value. Calls of active or inactive are those of the source. The rule behind the calls is not given here.

Assays:
Acinetobacter baumannii [1] = experiment: Antibacterial activity against Acinetobacter baumannii PFGE type A isolate by microdilution method; assay type: functional
Method in brief: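 MIC by broth microdilution following CLSI M7-A6; susceptibility interpreted with CLSI breakpoints.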

Acinetobacter baumannii [2] = experiment: Antibacterial activity against Acinetobacter baumannii PFGE type A isolate by microdilution method in presence of Sulbactam; assay type: functional
Acinetobacter baumannii [3] = experiment: Antibacterial activity against Acinetobacter baumannii PFGE type A isolate assessed as reduction of MIC by microdilution method in presence of 200 mM NaCl; assay type: functional
Method in brief: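 Broth microdilution MIC per CLSI M7-A6 with CLSI breakpoints. Carbapenem MICs compared with and without 200 mM NaCl to gauge the oxacillinase contribution. blaOXA-58-carrying PFGE type 1 isolates served as CHDL-positive reference and a blaOXA-58-negative PFGE type 2 isolate as CHDL-negative reference.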

Acinetobacter baumannii [4] = experiment: Antibacterial activity against Acinetobacter baumannii PFGE type A isolate assessed as reduction of MIC by microdilution method in presence of 200 mg/liter cloxacillin; assay type: functional, organism-based
Method in brief: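 AmpC contribution was probed by liquid microdilution per CLSI M7-A6. Carbapenem MICs were read with and without 200 mg/liter cloxacillin.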

Acinetobacter baumannii [5] = experiment: Antibacterial activity against imipenem-susceptible Acinetobacter baumannii Ab F PFGE type B transconjugant by microdilution method; assay type: functional
Method in brief: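 Transconjugants came from filter mating of imipenem-resistant donors Ab 1 or Ab 8 (PFGE type A) with recipient Ab F (PFGE type B). They were selected on brain heart infusion agar with imipenem 16 mg/liter plus trimethoprim-sulfamethoxazole 250 mg/liter. MICs were then read by microdilution per CLSI M7-A6.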

Acinetobacter baumannii [6] = experiment: Ratio of MIC for imipenem-susceptible Acinetobacter baumannii Ab F PFGE type B transconjugant to MIC for imipenem-susceptible Acinetobacter baumannii Ab F PFGE type B transconjugant in presence of 200 nM NaCl; assay type: functional; settings: in the assay text read “200 mM NaCl” for “200 nM NaCl”
Method in brief: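 Carbapenem MICs measured by liquid microdilution with and without 200 mM NaCl, to gauge the oxacillinase contribution. Controls were blaOXA-58-carrying PFGE type 1 isolates (CHDL-positive) and a blaOXA-58-negative PFGE type 2 isolate (CHDL-negative). Transconjugants came from filter mating into recipient Ab F and were selected on brain heart infusion agar with imipenem 16 mg/liter plus trimethoprim-sulfamethoxazole 250 mg/liter.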

Acinetobacter baumannii [7] = experiment: Antibacterial activity against Acinetobacter baumannii PFGE type A isolate by Etest MBL strip method; assay type: functional
Method in brief: (§1)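 Imipenem MIC and MBL activity were read with Etest MBL strips on all PFGE type A isolates. A. baumannii AC-54/97, an IMP-2 MBL producer, was the MBL-positive reference strain.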

Acinetobacter baumannii [8] = experiment: Antibacterial activity against Acinetobacter baumannii PFGE type A isolate by Etest MBL strip method in presence of EDTA; assay type: functional; method in brief: as §1
Acinetobacter baumannii [9] = experiment: Antibacterial activity against Acinetobacter baumannii PFGE type A isolate by microdilution method in presence of Tazobactam; assay type: functional

Compound | MIC50 (Acinetobacter baumannii [1]) [µg/mL] | MIC90 (Acinetobacter baumannii [1]) [µg/mL] | also measured
NCC[C@H](O)C(=O)N[C@@H]1C[C@H](N)[C@@H](O[C@H]2O[C@H](CN)[C@@H](O)[C@H](O)[C@H]2O)[C@H](O)[C@H]1O[C@H]1O[C@H](CO)[C@@H](O)[C@H](N)[C@H]1O [AMIKACIN] | 64 (≈ 109 µM) | 125 (≈ 213 µM) | MIC (Acinetobacter baumannii [1]): 64 µg/mL (≈ 109 µM)
CC1(C)S[C@@H]2[C@H](NC(=O)[C@H](N)c3ccccc3)C(=O)N2[C@H]1C(=O)O [AMPICILLIN] |  |  | MIC (Acinetobacter baumannii [2]): 8 µg/mL; MIC50 (Acinetobacter baumannii [2]): 8 µg/mL; MIC90 (Acinetobacter baumannii [2]): 16 µg/mL
CO/N=C(\C(=O)N[C@@H]1C(=O)N2C(C(=O)[O-])=C(C[N+]3(C)CCCC3)CS[C@H]12)c1csc(N)n1 [CEFEPIME] | 16 (≈ 33.3 µM) | 32 (≈ 66.6 µM) | MIC (Acinetobacter baumannii [1]): 16 µg/mL (≈ 33.3 µM)
CC(C)(O/N=C(\C(=O)N[C@@H]1C(=O)N2C(C(=O)[O-])=C(C[n+]3ccccc3)CS[C@H]12)c1csc(N)n1)C(=O)O [CEFTAZIDIME] | 250 (≈ 457 µM) | 250 (≈ 457 µM) | Activity (Acinetobacter baumannii [3]): inactive; Activity (Acinetobacter baumannii [4]): inactive
O=C(O)c1cn(C2CC2)c2cc(N3CCNCC3)c(F)cc2c1=O [CIPROFLOXACIN] | 64 (≈ 193 µM) | 250 (≈ 754 µM) | 
C[C@@H](O)[C@H]1C(=O)N2C(C(=O)O)=C(SCCNC=N)C[C@H]12 [IMIPENEM ANHYDROUS] | 16 (≈ 53.4 µM) | 16 (≈ 53.4 µM) | MIC (Acinetobacter baumannii [3]): 2 µg/mL; Activity (Acinetobacter baumannii [4]): inactive; MIC (Acinetobacter baumannii [5]): 16 µg/mL (≈ 53.4 µM); Ratio (Acinetobacter baumannii [6]): 8; MIC (Acinetobacter baumannii [7]): 8 µg/mL (≈ 26.7 µM); MIC (Acinetobacter baumannii [8]): 4 µg/mL
C[C@@H](O)[C@H]1C(=O)N2C(C(=O)O)=C(S[C@@H]3CN[C@H](C(=O)N(C)C)C3)[C@H](C)[C@H]12 [MEROPENEM] | 8 (≈ 20.9 µM) | 8 (≈ 20.9 µM) | 
CCN1CCN(C(=O)N[C@@H](C(=O)N[C@@H]2C(=O)N3[C@@H]2SC(C)(C)[C@@H]3C(=O)O)c2ccccc2)C(=O)C1=O [PIPERACILLIN] |  |  | MIC (Acinetobacter baumannii [9]): 125 µg/mL; MIC50 (Acinetobacter baumannii [9]): 125 µg/mL; MIC90 (Acinetobacter baumannii [9]): 250 µg/mL
COLISTIN | 2 | 4 | 
GENTAMICIN | 125 | 250 | 
